Tested on: Fibroblast
Assay: Multiplex assay against human fibroblast
Assay type: toxicity, cell-based
Outline: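 At seeding, live cells were stained with Hoechst33342, BioTracker Green Microtubule Cytoskeleton Dye, MitoTracker Red and Annexin V Alexa Fluor 680. After compound addition they were imaged on a CQ1 microscope at 37°C and 5% CO2, and CellPathfinder machine-learning gating sorted them into Hoechst high-intensity objects or normal cells, with normal cells further split into healthy, pyknosed or fragmented nuclei and pyknosed cells into mitotic or apoptotic. Tubulin, mitochondrial-mass and membrane-permeability phenotypes are given as per cents of cells with healthy nuclei.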

[1] = 12 h, 1 µM, compound concentration 1 uM, replicate 1
[2] = 12 h, 1 µM, compound concentration 1 uM, replicate 2
[3] = 12 h, 10 µM, compound concentration 10 uM, replicate 1
[4] = 12 h, 10 µM, compound concentration 10 uM, replicate 2
[5] = 24 h, 1 µM, compound concentration 1 uM, replicate 1
[6] = 24 h, 1 µM, compound concentration 1 uM, replicate 2
[7] = 24 h, 10 µM, compound concentration 10 uM, replicate 1
[8] = 24 h, 10 µM, compound concentration 10 uM, replicate 2
[9] = 48 h, 1 µM, compound concentration 1 uM, replicate 1
[10] = 48 h, 1 µM, compound concentration 1 uM, replicate 2
[11] = 48 h, 10 µM, compound concentration 10 uM, replicate 1
[12] = 48 h, 10 µM, compound concentration 10 uM, replicate 2

## CN(C)C/C=C/C(=O)Nc1ccc(C(=O)N2CCCC(Nc3ncc(Cl)c(-c4c[nH]c5ccccc45)n3)C2)cc1 (centres undefined)
[1]
  Population Apoptotic (%): 48%
  Population Fragmented Nuclei (%): 15%
  Population Healthy Nuclei (%): 64%
  Population Hoechst High Intensity Objects (%): 2%
  Population Membrane Permeable-Phenotype (%): 2%
  Population Mitochondria Different-Phenotype (%): 11%
  Population Mitotic Cells (%): 51%
  Population Normal (%): 97%
  Population Pyknosed Nuclei (%): 19%
  Population Tubulin-Different-Phenotype (%): 40%
  Total Cell Count: 152
[2]
  Population Apoptotic (%): 46%
  Population Fragmented Nuclei (%): 21%
  Population Healthy Nuclei (%): 53%
  Population Hoechst High Intensity Objects (%): 6%
  Population Membrane Permeable-Phenotype (%): 3%
  Population Mitochondria Different-Phenotype (%): 13%
  Population Mitotic Cells (%): 53%
  Population Normal (%): 93%
  Population Pyknosed Nuclei (%): 25%
  Total Cell Count: 182
[3]
  Population Apoptotic (%): 59%
  Population Fragmented Nuclei (%): 18%
  Population Healthy Nuclei (%): 53%
  Population Hoechst High Intensity Objects (%): 4%
  Population Membrane Permeable-Phenotype (%): 1%
  Population Mitochondria Different-Phenotype (%): 37%
  Population Mitotic Cells (%): 40%
  Population Normal (%): 95%
  Population Pyknosed Nuclei (%): 27%
  Population Tubulin-Different-Phenotype (%): 77%
  Total Cell Count: 140
[4]
  Population Apoptotic (%): 48%
  Population Fragmented Nuclei (%): 23%
  Population Healthy Nuclei (%): 41%
  Population Hoechst High Intensity Objects (%): 8%
  Population Membrane Permeable-Phenotype (%): 12%
  Population Mitochondria Different-Phenotype (%): 19%
  Population Mitotic Cells (%): 51%
  Population Normal (%): 91%
  Population Pyknosed Nuclei (%): 35%
  Population Tubulin-Different-Phenotype (%): 58%
  Total Cell Count: 147
[5]
  Population Apoptotic (%): 68%
  Population Fragmented Nuclei (%): 25%
  Population Healthy Nuclei (%): 48%
  Population Hoechst High Intensity Objects (%): 7%
  Population Membrane Permeable-Phenotype (%): 2%
  Population Mitochondria Different-Phenotype (%): 7%
  Population Mitotic Cells (%): 31%
  Population Normal (%): 92%
  Population Pyknosed Nuclei (%): 26%
  Population Tubulin-Different-Phenotype (%): 40%
  Total Cell Count: 155
[6]
  Population Apoptotic (%): 37%
  Population Fragmented Nuclei (%): 26%
  Population Healthy Nuclei (%): 49%
  Population Membrane Permeable-Phenotype (%): 10%
  Population Mitochondria Different-Phenotype (%): 10%
  Population Mitotic Cells (%): 62%
  Population Pyknosed Nuclei (%): 23%
  Population Tubulin-Different-Phenotype (%): 54%
  Total Cell Count: 181
[7]
  Population Apoptotic (%): 65%
  Population Fragmented Nuclei (%): 13%
  Population Healthy Nuclei (%): 49%
  Population Hoechst High Intensity Objects (%): 2%
  Population Membrane Permeable-Phenotype (%): 0%
  Population Mitochondria Different-Phenotype (%): 52%
  Population Mitotic Cells (%): 34%
  Population Normal (%): 97%
  Population Pyknosed Nuclei (%): 37%
  Population Tubulin-Different-Phenotype (%): 84%
  Total Cell Count: 119
[8]
  Population Apoptotic (%): 47%
  Population Fragmented Nuclei (%): 30%
  Population Healthy Nuclei (%): 42%
  Population Hoechst High Intensity Objects (%): 6%
  Population Membrane Permeable-Phenotype (%): 5%
  Population Mitochondria Different-Phenotype (%): 35%
  Population Mitotic Cells (%): 52%
  Population Normal (%): 93%
  Population Pyknosed Nuclei (%): 27%
  Population Tubulin-Different-Phenotype (%): 72%
  Total Cell Count: 149
[9]
  Population Apoptotic (%): 63%
  Population Fragmented Nuclei (%): 33%
  Population Healthy Nuclei (%): 36%
  Population Hoechst High Intensity Objects (%): 10%
  Population Membrane Permeable-Phenotype (%): 2%
  Population Mitochondria Different-Phenotype (%): 20%
  Population Mitotic Cells (%): 36%
  Population Normal (%): 90%
  Population Pyknosed Nuclei (%): 30%
  Population Tubulin-Different-Phenotype (%): 48%
  Total Cell Count: 150
[10]
  Population Apoptotic (%): 60%
  Population Fragmented Nuclei (%): 35%
  Population Healthy Nuclei (%): 40%
  Population Hoechst High Intensity Objects (%): 8%
  Population Membrane Permeable-Phenotype (%): 8%
  Population Mitochondria Different-Phenotype (%): 25%
  Population Mitotic Cells (%): 40%
  Population Normal (%): 91%
  Population Pyknosed Nuclei (%): 24%
  Population Tubulin-Different-Phenotype (%): 68%
  Total Cell Count: 158
[11]
  Population Apoptotic (%): 77%
  Population Fragmented Nuclei (%): 28%
  Population Healthy Nuclei (%): 20%
  Population Hoechst High Intensity Objects (%): 14%
  Population Membrane Permeable-Phenotype (%): 0%
  Population Mitochondria Different-Phenotype (%): 55%
  Population Mitotic Cells (%): 22%
  Population Normal (%): 85%
  Population Pyknosed Nuclei (%): 51%
  Population Tubulin-Different-Phenotype (%): 66%
  Total Cell Count: 103
[12]
  Population Apoptotic (%): 68%
  Population Fragmented Nuclei (%): 27%
  Population Healthy Nuclei (%): 41%
  Population Hoechst High Intensity Objects (%): 13%
  Population Membrane Permeable-Phenotype (%): 17%
  Population Mitochondria Different-Phenotype (%): 29%
  Population Mitotic Cells (%): 31%
  Population Normal (%): 86%
  Population Pyknosed Nuclei (%): 30%
  Population Tubulin-Different-Phenotype (%): 80%
  Total Cell Count: 130

Source: ChEMBL document CHEMBL5058577, “EUbOPEN Chemogenomics Library 2 (Multiplex)” (2022)
